Most compounds without a hit are left out; they make up all but 1.8% or so of the library.
KLK5 inh: blocks human kallikrein 5 protease activity. recombinant hK5, fluorogenic AMC substrate cleavage. AID 873. Q9Y337. inhibition, % at 5 µM. 210,000 compounds, 0.59% hits;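 active = inhibition of 40% or more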
Thrombin inh: inhibitors of human thrombin | P00734 | alpha-thrombin, Boc-VPR-AMC fluorogenic substrate cleavage | inhibition, % at 5 µM | 220,000 compounds, 0.26% hits;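 active = inhibition at or above 40%; inactive = inhibition below 40%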
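System – human alpha-thrombin protein · Reagent – Boc-VPR-AMC substrate, 15 µM final · Compound – 5 µM single dose in 0.2% DMSO · Schedule – reaction at room temperature · Technique – AMC fluorescence at 355 nm excitation and 460 nm emission · Read-out basis – % inhibition relative to enzyme controls and enzyme-free blanks · Control set – no-compound enzyme wells and no-enzyme blanks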
Wee1 stabilizer: human Wee1 degradation inhibition, primary screen. 220,000 compounds, 1.2% hits. HeLa Luc-Wee1K328M stability, luciferase luminescence; 100% = proteasome inhibitor MG132 effect. reporter increase, % at 5 µM. P30291;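 active = activation above the mean of all tested compounds plus 3 SD, set per screening run, cut at about 8.8% in these data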;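 note: cells exposed to compound for 20 h before luminescence read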
FXIa inh 1536: blocks human coagulation factor XIa protease activity; P03951; purified FXIa, Boc-Glu-Ala-Arg-AMC fluorogenic substrate; inhibition, % at 5 µM; 220,000 compounds, 0.14% hits; AID 798;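 active = inhibition of at least 40%; inactive = inhibition below 40%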;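 note: fluorescence of freed AMC excited at 355 nm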
Platelet DG rel: modulates dense granule release in human platelets; human platelet-rich plasma, SFLLRN dense granule ATP release, luminescence; inhibition, %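 (compounds screened at 7.5 µM in platelet-rich plasma)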; 300,000 compounds, 0.22% hits; AID 1663;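 active = mean replicate score, as percent of positive control, at or above 50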
FXIIa inh 1536: factor XIIa (human) inhibition; P00748; purified FXIIa, Boc-QGR-AMC fluorogenic substrate, 2 h; inhibition, % at 5 µM; 220,000 compounds, 0.3% hits; in the data active = inhibition above about 40%
Target sequence (P00748 20-372 limits assumed): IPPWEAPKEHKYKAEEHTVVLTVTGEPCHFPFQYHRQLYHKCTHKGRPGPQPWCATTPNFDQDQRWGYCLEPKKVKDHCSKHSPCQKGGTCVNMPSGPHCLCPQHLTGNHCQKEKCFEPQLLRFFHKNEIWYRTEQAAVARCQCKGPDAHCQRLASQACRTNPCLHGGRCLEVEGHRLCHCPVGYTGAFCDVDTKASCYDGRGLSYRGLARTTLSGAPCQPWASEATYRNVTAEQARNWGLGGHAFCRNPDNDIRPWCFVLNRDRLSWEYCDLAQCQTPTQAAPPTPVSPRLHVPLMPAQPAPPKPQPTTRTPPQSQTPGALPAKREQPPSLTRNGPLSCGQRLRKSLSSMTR
Target sequence (P00748 373-615 limits assumed): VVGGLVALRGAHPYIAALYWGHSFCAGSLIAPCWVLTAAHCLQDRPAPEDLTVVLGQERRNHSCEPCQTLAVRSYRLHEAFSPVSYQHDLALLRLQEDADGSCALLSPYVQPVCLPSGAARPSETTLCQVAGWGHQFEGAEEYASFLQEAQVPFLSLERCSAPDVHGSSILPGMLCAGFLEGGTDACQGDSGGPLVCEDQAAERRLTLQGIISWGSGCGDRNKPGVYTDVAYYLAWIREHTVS
Wee1 degr conf: human Wee1 degradation inhibition, confirmation | shares compounds with Wee1 stabilizer | HeLa Luc-Wee1K328M degradation, luminescence; vehicle 0%, proteasome-blocked wells 100% | activation, % at 5 µM | 1,100 compounds, 4% hits; in the data active = activation above about 8.9%
A number is an active result; . = inactive; / = no result shown.

SMILES	KLK5 inh	Thrombin inh	Wee1 stabilizer	FXIa inh 1536	Platelet DG rel	FXIIa inh 1536	Wee1 degr conf
CCOC(=O)C1(Cc2cccc(OC)c2)CCN(CC2CC=CCC2)CC1 (stereo not drawn)	.	.	12	.	.	.	.
CCOC(=O)c1cnc(-c2ccccc2)nc1Oc1cccc(Cl)c1	.	.	.	.	/	.	/
Cc1ccccc1C(=O)N(CC(=O)Nc1sc(C)c(C)c1C(N)=O)C1CCCC1	/	/	/	/	.	/	/
CC(C)Oc1ccc(S(=O)(=O)N2CCOCC2)cc1NC(=O)C(C)Oc1ccc(F)cc1 (stereo not drawn)	/	/	/	/	.	/	/
CCCOc1cccc(C(=O)NC(=S)Nc2cccc(NC(=O)c3ccccc3Cl)c2)c1	.	.	.	.	.	.	/
O=C(CN1C(=O)COc2ccccc21)N1CCOCC1	/	/	/	/	.	/	/
O=C(Nc1ccccc1Cl)c1ccccc1Cl	.	.	.	.	.	.	/
Cc1cc(C)n(C(=O)c2ccc(C)c(S(=O)(=O)N3CCCCC3)c2)n1	.	.	24.1	.	.	.	.
CCOCCn1c(CN2CCN(c3ccccc3)CC2)nc2c1c(=O)n(C)c(=O)n2C	/	/	11.3	/	.	/	.
CCOc1ccc(NC(=O)c2c(N)n(C)c(=O)[nH]c2=O)cc1	/	/	/	/	.	/	/
Cc1ccc2nc3c(cc(C(=O)NCCCn4ccnc4)n3C)c(=O)n2c1	.	.	23	.	.	.	.
CC(C)N(Cc1ccccc1)C(=O)CSc1nccn1C	.	.	11.9	.	.	.	.
CCn1cc(C(=O)NCCCN2CCN(C)CC2)c(=O)c2cc(S(=O)(=O)N3CCc4ccccc4C3)ccc21	.	.	.	.	.	.	/
Cc1cccc(NC(=O)c2cnc3sccn3c2=O)c1	.	.	24	.	.	.	.
O=C(NN=C1C2CC3CC1CC(Cl)(C3)C2)c1cccs1	.	.	.	.	.	.	/
O=C(O)COc1cccc2nsnc12	.	.	.	.	.	.	/
O=[N+]([O-])c1ccc(N2CCN(c3ccccc3)CC2)cc1	/	/	/	/	.	/	/
CCN(CC)c1ccc(NC(=O)c2cnccn2)cc1S(=O)(=O)Nc1ccc(OC)cc1	.	.	12	.	.	.	.
Cc1noc(C)c1Cn1nc(C(=O)O)c2ccccc2c1=O	.	.	12	.	.	.	.
CC1(C)Cc2c(C#N)c(N3CCN(C(=O)c4ccccc4)CC3)nc(-c3ccco3)c2CS1	.	.	15.3	.	/	.	.
O=C(NCc1ccc2c(c1)OCO2)c1ccc2c(c1)OCO2	.	.	16	.	.	.	.
CCCC(=O)N1CCN(c2ccc(NC(=O)c3cccs3)cc2Cl)CC1	.	.	16.1	.	.	.	.
COc1ccc2c(=O)cc(C(F)(F)C(F)(F)F)oc2c1	.	.	.	.	.	.	/
CCOC(=O)c1ccc2ncc(-c3ccccc3)nc2c1	.	.	18	.	.	.	.
CC1=NN(c2nc(-c3ccccc3)cs2)C(=O)C1	.	.	.	.	.	.	/
SMILES	KLK5 inh	Thrombin inh	Wee1 stabilizer	FXIa inh 1536	Platelet DG rel	FXIIa inh 1536	Wee1 degr conf
CCOc1ccc(C(=O)CSCCC(=O)O)cc1	.	.	.	.	.	.	/
O=C(Nc1cccc(-c2nc3ccccc3o2)c1)c1cccnc1	.	/	.	.	.	.	/
S=C(NCc1ccc2c(c1)OCO2)NCc1ccc2c(c1)OCO2	.	.	12	.	.	.	.
CC1=C(C)CS(=O)N(S(=O)(=O)c2ccccc2)C1 (stereo not drawn)	.	.	11.1	.	.	.	.
Cn1cnnc1SCC(C)(C)NS(=O)(=O)c1ccc(Cl)cc1	/	/	/	/	.	/	/
COc1cc(O)oc1C=Nc1ccc(Cl)cc1	.	.	.	.	.	.	/
CCOC(=O)c1[nH]c(C)c(CN(C(C)=O)c2ccc(OCC)cc2)c1C	.	.	13	.	.	.	.
COC(=O)c1ccc(OC)c(CN2CCCN(Cc3cc(C)ccc3C)S2(=O)=O)c1	/	/	/	/	.	/	/
COc1cccc(CC(=O)Nc2nc3ccccc3[nH]2)c1	.	.	12	.	.	.	.
COc1ccc(/C=C(/NC(=O)c2ccco2)C(=O)N2CCCCCC2)cc1OC	/	/	/	/	.	/	/
Cc1ccc(NC(=O)c2cccc(F)c2)cc1S(=O)(=O)N1CCCCCC1	.	.	14.1	.	.	/	.
O=C(NCCCn1ccnc1)c1cc2ccccc2oc1=O	.	.	13	.	.	.	.
CCCCOC(=O)CCc1c(C)n[nH]c1C	.	.	11.8	.	.	.	.
COc1cc2c(cc1OC)C(C)N(C(=S)NC(=O)c1ccccc1)CC2 (stereo not drawn)	.	.	.	.	.	.	/
Cc1ccc(NC(=S)Nc2ccc3cn[nH]c3c2)cc1C	.	.	.	.	.	.	/
O=C(COc1ccccc1[N+](=O)[O-])NNC(=O)Nc1cccc2ccccc12	.	.	16	.	.	.	.
O=C(Cc1ccc(F)cc1)NC1CCS(=O)(=O)C1 (stereo not drawn)	/	/	/	/	.	/	/
COc1cc(C(=O)Nc2nnc(C)s2)c([N+](=O)[O-])cc1OC	.	.	.	.	.	.	/
CCSc1nnc(NC(=O)COc2ccccc2[N+](=O)[O-])s1	.	.	.	.	.	.	/
CCOC(=O)c1cnc(SCC#N)nc1N	.	.	13	.	.	.	.
CC(C(=O)Nc1cccnc1)C1Sc2ccccc2NC1=O (stereo not drawn)	.	.	.	.	.	.	/
O=C(/C=C/c1ccco1)c1ccc(O)cc1	.	.	.	.	.	.	/
O=C(CSC1=NCCN1)C1COc2ccccc2O1 (stereo not drawn)	.	.	12.4	.	.	.	.
CCN1CCN(C(CNS(=O)(=O)c2ccc(Cl)cc2)c2cccnc2)CC1 (stereo not drawn)	/	/	/	/	.	/	/
Cc1ccccc1OCCn1cc(C(=S)N2CCN(C)CC2)c2ccccc21	.	.	13	.	.	.	.
SMILES	KLK5 inh	Thrombin inh	Wee1 stabilizer	FXIa inh 1536	Platelet DG rel	FXIIa inh 1536	Wee1 degr conf
O=C(OCC1OC(n2cnc3c(N(C(=O)c4ccccc4)C(=O)c4ccccc4)ncnc32)C(O)C1F)c1ccccc1 (stereo not drawn)	.	.	11	.	.	.	.
CCN(CC)S(=O)(=O)c1ccc(C(=O)NCCc2ccccn2)cc1	.	.	12	.	.	.	9.3
C=CCN(CC(=O)NC1CCCC1)C(=O)C(=O)Nc1ccc2c(c1)OCCO2	/	/	/	/	.	/	/
CC(C)Nc1nc(NC(C)C)nc(N(C#N)C(C)C(=O)N(C)C)n1 (stereo not drawn)	.	.	.	.	.	.	/
Cc1ccc(OCC(=O)N/N=C2/SCC(=O)N2Cc2ccco2)cc1	.	.	11.8	.	.	.	.
O=C(NCCc1ccccc1)c1cc(=O)[nH]c2ccccc12	.	.	11	.	.	.	.

From PubChem BioAssay
